{"source": "paper PMC5295499", "about": "(Bioorganic & medicinal chemistry letters, 2016)", "key": {"[1]": {"test_system": "MDM2-Luc exon-skipping reporter", "experiment": "MDM2-Luc triple exon-skipping luciferase reporter assay", "type": "cell-based", "outline": "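Stable cell line expressing the triple exon-skipping luciferase construct. Exon skipping induced by SF3B1-targeted splicing modulators switches on luciferase, so luminescence is the read-out. The assay was used to screen a library of 830 known drugs and 4359 bioactive compounds.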"}, "CLK2": {"target": "CLK2 (Homo sapiens, UniProt P49760)", "sequence (P49760 whole entry)": "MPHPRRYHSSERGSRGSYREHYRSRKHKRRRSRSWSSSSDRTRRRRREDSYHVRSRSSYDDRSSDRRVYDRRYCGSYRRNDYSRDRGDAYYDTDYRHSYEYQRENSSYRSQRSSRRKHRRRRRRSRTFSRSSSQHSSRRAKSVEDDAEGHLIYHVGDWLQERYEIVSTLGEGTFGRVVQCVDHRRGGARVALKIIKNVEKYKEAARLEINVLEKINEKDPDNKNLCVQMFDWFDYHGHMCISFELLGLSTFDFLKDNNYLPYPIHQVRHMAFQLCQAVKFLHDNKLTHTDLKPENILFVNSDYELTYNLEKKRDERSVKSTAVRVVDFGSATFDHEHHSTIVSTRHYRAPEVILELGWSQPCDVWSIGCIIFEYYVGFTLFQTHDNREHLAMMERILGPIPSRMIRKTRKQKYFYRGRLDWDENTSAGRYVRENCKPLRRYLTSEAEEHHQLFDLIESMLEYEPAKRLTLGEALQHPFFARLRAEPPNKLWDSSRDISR", "experiment": "CLK2 biochemical enzyme inhibition", "details": "20 versus its enantiomer 21"}, "Flt3": {"target": "T1, Flt3 (Homo sapiens, UniProt P36888)", "T1 sequence (P36888 27-993)": "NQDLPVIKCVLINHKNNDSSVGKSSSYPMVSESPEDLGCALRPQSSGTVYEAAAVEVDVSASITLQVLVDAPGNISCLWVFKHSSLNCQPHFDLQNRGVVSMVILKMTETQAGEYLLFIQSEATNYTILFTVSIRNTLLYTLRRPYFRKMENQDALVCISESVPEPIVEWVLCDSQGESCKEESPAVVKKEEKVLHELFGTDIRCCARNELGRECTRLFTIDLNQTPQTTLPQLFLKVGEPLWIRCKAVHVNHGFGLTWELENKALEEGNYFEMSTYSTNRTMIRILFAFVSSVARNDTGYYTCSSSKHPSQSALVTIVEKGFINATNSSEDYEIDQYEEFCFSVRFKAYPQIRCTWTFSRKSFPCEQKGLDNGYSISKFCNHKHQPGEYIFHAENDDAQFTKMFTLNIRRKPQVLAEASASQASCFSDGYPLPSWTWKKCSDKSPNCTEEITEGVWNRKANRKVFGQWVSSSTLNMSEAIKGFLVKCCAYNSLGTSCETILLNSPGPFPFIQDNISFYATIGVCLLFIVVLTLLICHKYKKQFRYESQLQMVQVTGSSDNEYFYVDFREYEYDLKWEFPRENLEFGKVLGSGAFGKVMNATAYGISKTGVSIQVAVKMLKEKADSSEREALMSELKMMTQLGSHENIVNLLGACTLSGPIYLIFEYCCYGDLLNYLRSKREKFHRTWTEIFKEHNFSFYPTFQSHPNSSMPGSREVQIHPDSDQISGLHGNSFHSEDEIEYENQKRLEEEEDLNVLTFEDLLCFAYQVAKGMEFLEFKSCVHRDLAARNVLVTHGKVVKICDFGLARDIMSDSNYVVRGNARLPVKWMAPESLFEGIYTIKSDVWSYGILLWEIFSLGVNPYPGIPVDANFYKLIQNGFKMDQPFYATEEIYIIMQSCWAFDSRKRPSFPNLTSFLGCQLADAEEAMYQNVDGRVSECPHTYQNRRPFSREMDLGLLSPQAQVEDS", "experiment": "Kinase profiling screen, Flt3", "type": "biochemical", "details": "1 μM, in duplicate"}, "Src(1-530)": {"target": "Src(1-530) (Homo sapiens, UniProt P12931)", "sequence (P12931 1-530)": "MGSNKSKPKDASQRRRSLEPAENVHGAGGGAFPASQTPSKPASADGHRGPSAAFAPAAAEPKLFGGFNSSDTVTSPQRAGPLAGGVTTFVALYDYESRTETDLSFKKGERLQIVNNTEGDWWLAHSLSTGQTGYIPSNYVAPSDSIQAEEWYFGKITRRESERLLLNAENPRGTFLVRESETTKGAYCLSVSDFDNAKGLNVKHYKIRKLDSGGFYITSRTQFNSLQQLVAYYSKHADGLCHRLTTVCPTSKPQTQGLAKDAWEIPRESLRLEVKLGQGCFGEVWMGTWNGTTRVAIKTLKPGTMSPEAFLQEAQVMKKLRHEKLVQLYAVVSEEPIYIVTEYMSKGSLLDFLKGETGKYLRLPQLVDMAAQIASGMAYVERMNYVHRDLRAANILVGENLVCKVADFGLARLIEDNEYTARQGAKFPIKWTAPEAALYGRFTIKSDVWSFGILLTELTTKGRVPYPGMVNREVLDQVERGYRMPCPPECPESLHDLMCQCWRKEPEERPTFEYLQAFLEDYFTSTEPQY", "experiment": "Kinase profiling screen, Src", "type": "biochemical", "details": "1 μM, in duplicate"}, "Plk1": {"target": "Plk1 (Homo sapiens, UniProt P53350)", "sequence (P53350 whole entry)": "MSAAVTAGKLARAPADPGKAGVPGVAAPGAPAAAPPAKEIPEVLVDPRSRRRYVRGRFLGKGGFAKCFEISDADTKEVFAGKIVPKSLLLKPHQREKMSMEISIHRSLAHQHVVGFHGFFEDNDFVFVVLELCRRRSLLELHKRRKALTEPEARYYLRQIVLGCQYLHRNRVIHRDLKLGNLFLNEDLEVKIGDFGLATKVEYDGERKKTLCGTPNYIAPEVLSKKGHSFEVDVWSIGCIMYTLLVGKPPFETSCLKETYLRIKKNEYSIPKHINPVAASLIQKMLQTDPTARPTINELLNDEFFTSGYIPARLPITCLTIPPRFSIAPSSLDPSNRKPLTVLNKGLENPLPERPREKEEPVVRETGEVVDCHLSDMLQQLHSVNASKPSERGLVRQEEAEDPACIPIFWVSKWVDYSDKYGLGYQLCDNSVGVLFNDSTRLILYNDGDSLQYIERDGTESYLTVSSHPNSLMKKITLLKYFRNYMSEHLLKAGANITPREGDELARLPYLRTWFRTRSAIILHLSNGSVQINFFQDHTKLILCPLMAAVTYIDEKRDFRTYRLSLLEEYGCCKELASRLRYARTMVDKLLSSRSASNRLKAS", "experiment": "Kinase profiling screen, Plk1", "type": "biochemical", "details": "1 μM, in duplicate"}, "CLK1": {"target": "CLK1 (Homo sapiens, UniProt P49759)", "sequence (P49759 whole entry)": "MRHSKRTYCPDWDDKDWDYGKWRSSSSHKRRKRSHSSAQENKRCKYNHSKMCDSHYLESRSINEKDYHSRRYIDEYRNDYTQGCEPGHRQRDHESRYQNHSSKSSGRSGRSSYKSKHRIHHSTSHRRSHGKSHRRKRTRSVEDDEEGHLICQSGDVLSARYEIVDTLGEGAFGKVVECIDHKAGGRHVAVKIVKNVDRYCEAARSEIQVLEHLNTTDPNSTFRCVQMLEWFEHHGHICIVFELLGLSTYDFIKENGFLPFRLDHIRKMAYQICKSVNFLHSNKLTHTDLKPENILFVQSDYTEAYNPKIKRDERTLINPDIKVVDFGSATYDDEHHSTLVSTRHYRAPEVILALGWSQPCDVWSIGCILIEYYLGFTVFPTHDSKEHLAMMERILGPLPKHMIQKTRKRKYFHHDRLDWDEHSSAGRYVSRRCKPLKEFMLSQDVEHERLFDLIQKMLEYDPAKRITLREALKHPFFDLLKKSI", "experiment": "CLK1 biochemical enzyme inhibition", "details": "screened for CLK1 activity, data not shown"}, "Solubility": {"experiment": "Solubility", "type": "physicochemical", "details": "data not shown"}, "CDK4": {"target": "CDK4 (Homo sapiens, UniProt P11802)", "sequence (P11802 whole entry)": "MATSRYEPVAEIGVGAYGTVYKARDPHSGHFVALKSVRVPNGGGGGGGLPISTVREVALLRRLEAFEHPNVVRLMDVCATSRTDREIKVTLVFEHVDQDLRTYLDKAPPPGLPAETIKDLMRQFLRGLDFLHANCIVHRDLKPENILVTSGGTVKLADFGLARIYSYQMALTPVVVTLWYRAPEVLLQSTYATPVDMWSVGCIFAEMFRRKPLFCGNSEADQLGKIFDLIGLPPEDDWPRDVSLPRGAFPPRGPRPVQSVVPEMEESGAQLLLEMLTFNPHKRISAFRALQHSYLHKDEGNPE", "sequence (P30281 whole entry partner)": "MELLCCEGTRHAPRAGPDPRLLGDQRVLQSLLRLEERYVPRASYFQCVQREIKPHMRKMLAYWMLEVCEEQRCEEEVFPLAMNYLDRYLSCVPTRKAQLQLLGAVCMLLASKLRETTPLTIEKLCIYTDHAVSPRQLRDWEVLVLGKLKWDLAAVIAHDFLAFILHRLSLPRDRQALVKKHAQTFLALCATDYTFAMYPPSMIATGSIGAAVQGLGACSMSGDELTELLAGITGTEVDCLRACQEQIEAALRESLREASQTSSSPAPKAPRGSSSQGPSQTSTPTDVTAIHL", "experiment": "CDK4 biochemical enzyme inhibition", "details": "read-out: CDK4 IC50"}}, "note": "“Also recorded” adds a separate entry of the source."}
{"smiles": "CC(C)n1ccc2c(Nc3cccc(Cl)c3)nc(N[C@H]3CCCC[C@H]3N)nc21", "note": "[Compound 11]", "values": [{"measurement": "activity in the MDM2-Luc assay at 10 μM", "setting": "[1]", "value": "completely abrogated all activity"}]}
{"smiles": "COC(=O)c1c(/C(C#N)=C\\N)c2ccc(Cl)c(Cl)c2n1C", "note": "[KH-CB19, reference compound]", "values": [{"measurement": "activity in the MDM2-Luc assay", "setting": "[1]", "value": "modest activity; also recorded: barely passes the minimal hit criteria"}]}
{"smiles": "COc1ccc2c(C)nc(Nc3nc(C)c(C)c(O)n3)nc2c1", "note": "[Madrasin, reference compound]", "values": [{"measurement": "activity in the MDM2-Luc assay at 10 μM", "setting": "[1]", "value": "neither compound showed significant activity"}]}
{"smiles": "CC(C)n1cnc2c(Nc3cc(N)cc(Cl)c3)nc(N[C@H]3CCCC[C@@H]3N)nc21", "note": "[Compound 20]", "values": [{"measurement": "potency difference between enantiomers for CLK2", "setting": "CLK2", "value": "> 10", "unit": "fold"}]}
{"smiles": "CC(=O)Nc1cc(Cl)cc(Nc2nc(N[C@@H]3CCCC[C@@H]3N)nc3c2ncn3C(C)C)c1", "note": "[Compound 15]", "values": [{"measurement": "activity in the MDM2-Luc assay", "setting": "[1]", "value": "strong MDM2-Luc activity; also recorded: strong luciferase response"}]}
{"smiles": "CCn1cnc2c(Nc3cccc(Cl)c3)nc(N[C@@H]3CCCC[C@@H]3NC(C)=O)nc21", "note": "[Compound 12]", "values": [{"measurement": "activity in the MDM2-Luc assay at 10 μM", "setting": "[1]", "value": "completely abrogated all activity"}]}
{"smiles": "CC(C)n1cnc2c(Nc3cc(N)cc(Cl)c3)nc(N[C@@H]3CCCC[C@@H]3N)nc21", "note": "[Compound 14]", "values": [{"measurement": "activity in the MDM2-Luc assay", "setting": "[1]", "value": "strong MDM2-Luc activity; also recorded: strong luciferase response"}, {"measurement": "off-target activity against Flt3", "setting": "Flt3", "value": "off-target activity"}, {"measurement": "off-target activity against Src(1-530)", "setting": "Src(1-530)", "value": "off-target activity"}, {"measurement": "off-target activity against Plk1", "setting": "Plk1", "value": "off-target activity"}]}
{"smiles": "COCCNc1nc(Nc2cccc(Cl)c2)c2ncn(C(C)C)c2n1", "note": "[Compound 13]", "values": [{"measurement": "activity in the MDM2-Luc assay", "setting": "[1]", "value": "dramatically reduced activity"}, {"measurement": "activity in the CLK assay", "setting": "CLK1", "value": "active"}, {"measurement": "solubility", "setting": "Solubility", "value": "very poor solubility"}]}
{"smiles": "CC(C)n1cnc2c(Nc3cccc(Cl)c3)nc(N[C@@H]3CCCC[C@@H]3N)nc21", "note": "[Compound 9]", "values": [{"measurement": "activity in the MDM2-Luc assay", "setting": "[1]", "value": "strong luciferase response"}, {"measurement": "off-target activity against Flt3", "setting": "Flt3", "value": "some significant off-target activity"}, {"measurement": "off-target activity against Src(1-530)", "setting": "Src(1-530)", "value": "some significant off-target activity"}]}
{"smiles": "CC(=O)Nc1cc(Cl)cc(Nc2nc(N[C@@H]3CCCC[C@@H]3N)nc3c2ncn3C(C)C)c1", "note": "[Compound 18]", "values": [{"measurement": "IC50", "setting": "CDK4", "value": 611, "unit": "nM"}]}
{"smiles": "CC(C)n1cnc2c(Nc3cccc(Cl)c3)nc(N[C@H]3CCCC[C@H]3N)nc21", "note": "[Compound 10]", "values": [{"measurement": "activity in the MDM2-Luc assay", "setting": "[1]", "value": "strong luciferase response"}]}
